Assay results reported in ChEMBL document CHEMBL2086358, “Discovery of structurally-diverse inhibitor scaffolds by high-throughput screening of a fragment library with dimethylarginine dimethylaminohydrolase” (Bioorg Med Chem, 2012).
The source made the active and inactive calls. The calls are words filed in the database; no cut-off is given here.

Assays:
[1] = biological target: T1, N(G),N(G)-dimethylarginine dimethylaminohydrolase 1 (Homo sapiens, UniProt O94760); test: (§1) Inhibition of human recombinant His6-tagged DDAH1 expressed in Escherichia coli BL21(DE3) using Nomega,Nomega-dimethyl-L-arginine as substrate at 400 uM after 1 to 2 hrs by colorimetric ureido derivitization assay
How it was run: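 Rapid-onset secondary assay. Compound (400 μM) mixed with ADMA (300 μM, 2.5-fold over KM) in Reaction Buffer (Na2HPO4 172 mM, KCl 172 mM, Tween-20 0.02%, EDTA 2 mM, pH 7.3). Started with human DDAH-1 (1 μM final), run 1–2 h, quenched with HCl (1 M final). Ureido product read colorimetrically; ≥20% inhibition counted as a hit.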

[2] = biological target: T1, N(G),N(G)-dimethylarginine dimethylaminohydrolase 1; test: as §1, with “uM incubated for 10 to 20 mins prior to substrate addition measured” for “uM”, “assay in presence of 2 mM reduced glutathione” for “assay”
How it was run: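 Compound (400 μM) preincubated 10–20 min at room temperature with human DDAH-1 (1 μM) and reduced glutathione (2 mM) in Reaction Buffer, pH 7.3. ADMA (300 μM) then added; 1–2 h at room temperature, HCl quench (1 M final), colorimetric ureido derivatization. Inhibition compared against assays without glutathione.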

[3] = biological target: T1, N(G),N(G)-dimethylarginine dimethylaminohydrolase 1; test: Reversible inhibition of human recombinant His6-tagged DDAH1 expressed in Escherichia coli BL21(DE3) using 1 mM Nomega,Nomega-dimethyl-L-arginine as substrate incubated up to 120 mins prior to substrate addition measured after 120 mins by colorimetric ureido derivitization assay
How it was run: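 Human DDAH-1 (30 μM) incubated at room temperature with compound (0–2 mM) in Na2HPO4 100 mM, NaCl 100 mM, EDTA 2 mM, Tween-20 0.02%, pH 7.25, with or without reduced glutathione (2 mM). After 0–120 min, diluted 40-fold into ADMA (1 mM) in the same buffer. Incubated a further 120 min, quenched with HCl (300 mM final), and L-citrulline read colorimetrically.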

[4] = biological target: T1, N(G),N(G)-dimethylarginine dimethylaminohydrolase 1; test: Inhibition of human recombinant His6-tagged DDAH1 expressed in Escherichia coli BL21(DE3) using Nomega,Nomega-dimethyl-L-arginine as substrate after 80 mins by colorimetric ureido derivitization assay
[5] = biological target: T1, N(G),N(G)-dimethylarginine dimethylaminohydrolase 1; test: Competitive inhibition of human recombinant His6-tagged DDAH1 expressed in Escherichia coli BL21(DE3) using Nomega,Nomega-dimethyl-L-arginine as substrate after 80 mins by double-reciprocal plot analysis
[6] = biological target: T1, N(G),N(G)-dimethylarginine dimethylaminohydrolase 1; test: Inhibition of human recombinant His6-tagged DDAH1 expressed in Escherichia coli BL21(DE3) using S-methyl-L-thiocitrulline as substrate at 100 uM by CPM-based fluorescence spectrophotometry
How it was run: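 Primary HTS run in duplicate. Compound at 100 μM with human DDAH-1 (20 nM), S-methyl-L-thiocitrulline (0.4 μM) and CPM (3.5 μM) in K2HPO4 172 mM, KCl 172 mM, EDTA 2 mM, Tween-20 0.02%, DMSO 1%, pH 7.3. Enzyme–compound preincubation 10 min.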

[7] = biological target: T1, N(G),N(G)-dimethylarginine dimethylaminohydrolase 1; test: Inhibition of human recombinant His6-tagged DDAH1 expressed in Escherichia coli BL21(DE3) using Nomega,Nomega-dimethyl-L-arginine as substrate at 400 uM by colorimetric ureido derivitization assay; conditions: TDE = time-dependent effect
Pseudomonas aeruginosa [8] = test: Ratio of Kinact to KI for Pseudomonas aeruginosa His6-tagged DDAH expressed in Escherichia coli BL21(DE3) using S-methyl-Lthiocitrulline as substrate up to 1 mM measured every 20 secs for 10 mins by fluorescence spectrophotometry
Pseudomonas aeruginosa [9] = test: Inhibition of Pseudomonas aeruginosa His6-tagged DDAH expressed in Escherichia coli BL21(DE3) using S-methyl-Lthiocitrulline as substrate at 100 uM measured every 20 secs for 10 mins
Pseudomonas aeruginosa [10] = test: Inhibition of Pseudomonas aeruginosa His6-tagged DDAH expressed in Escherichia coli BL21(DE3) using S-methyl-Lthiocitrulline as substrate up to 1 mM measured every 20 secs for 10 mins by fluorescence spectrophotometry

T1 sequence (O94760 whole entry): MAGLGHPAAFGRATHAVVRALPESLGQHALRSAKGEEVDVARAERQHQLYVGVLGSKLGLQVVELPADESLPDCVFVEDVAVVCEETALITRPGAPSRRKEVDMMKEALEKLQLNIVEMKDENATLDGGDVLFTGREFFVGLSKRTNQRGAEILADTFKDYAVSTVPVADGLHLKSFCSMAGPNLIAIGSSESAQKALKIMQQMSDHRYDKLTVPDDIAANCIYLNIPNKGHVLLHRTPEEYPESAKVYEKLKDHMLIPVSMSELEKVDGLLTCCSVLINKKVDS

inhibition [1] | inhibition [2] | inhibition [3] | IC50 [4] | Ki [5] | inhibition [6] | inhibition [7] | Ratio (Pseudomonas aeruginosa [8]) | inhibition (Pseudomonas aeruginosa [9]) | inhibition (Pseudomonas aeruginosa [10]) | Structure (SMILES)
21% | 23% | Active | 2700 µM | 1700 µM |  |  |  |  |  | NCCSc1nc2ccccc2o1
74% | 95% |  |  |  | 55% | tde | 4.8 M⁻¹ s⁻¹ | 89% |  | Cc1cc(Br)ccn1
36% | 25% | Active | 1400 µM | 800 µM | 4% |  |  | 1% | inactive | CCc1nc2ccccc2[nH]1
56% | 46% |  |  |  | 17% | tde | 0.65 M⁻¹ s⁻¹ | 50% |  | OCc1cc(Cl)ccn1
